From ChEMBL document CHEMBL3576792, “Enhancement of antibiotic activity against multidrug-resistant bacteria by the efflux pump inhibitor 3,4-dibromopyrrole-2,5-dione isolated from a Pseudoalteromonas sp” (J Nat Prod, 2015)
In brackets after ≈: the same amount, converted by molar mass. Activity calls are given as the source filed them. No cut-off for these calls is given here. Residues, ends and D or L forms follow the SMILES beside them. *: point of attachment. βNA = c1ccc2cc(N*)ccc2c1

Tests used:
Escherichia coli [1] = experiment: Antibacterial activity against Escherichia coli transformed with plasmid carrying MG1655 deltaBC/pABM by p-iodonitrotetrazolium chloride colorimetric assay; format: functional
In short: (§1)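 Two-fold broth microdilution in Mueller-Hinton broth, read by p-iodonitrotetrazolium chloride colorimetric assay. MIC is the lowest concentration giving no visible growth. MG1655 ΔacrB ΔtolC strains carrying pABM or pXYM were always cultured with 100 μg/mL ampicillin and 1 mM IPTG. Medium, inoculum and 1% DMSO (final) served as negative control.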

Escherichia coli [2] = experiment: Antibacterial activity against Escherichia coli AG102 overexpressing AcrAB-TolC by p-iodonitrotetrazolium chloride colorimetric assay; format: functional; in short: as §1
Escherichia coli [3] = experiment: Antibacterial activity against Escherichia coli transformed with plasmid carrying MG1655 deltaBC/pXYM by p-iodonitrotetrazolium chloride colorimetric assay; format: functional; in short: as §1
Escherichia coli [4] = experiment: Inhibition of AcrAB-TolC pump in Escherichia coli AG100 assessed as increase in intracellular H33342 fluorescence at 15.6 ug/ml after 60 mins by efflux inhibition assay; format: cell-based
In short: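 AG100 (wild-type K-12) or AG100A (ΔacrAB) cells were grown in Luria broth at 37 °C and 200 rpm to OD600 1.0, PBS-washed and diluted to OD600 0.3. Cells took up 2.5 μM Hoechst 33342 with 22 mM glucose at 37 °C for about 30 min, then compound (0.06–64 μg/mL) or PAβN (15.6 μg/mL) was added. Fluorescence (Ex 350/Em 460 nm) was followed for 60 min and corrected for background. The last four time points were compared to dye-only control by ANOVA with Dunnett's test, run in duplicate.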

Question: Which MIC (Escherichia coli [1]) does the source give for `CN(C)[C@@H]1C(O)=C(C(N)=O)C(=O)[C@@]2(O)C(O)=C3C(=O)c4c(O)cccc4[C@@](C)(O)[C@H]3C[C@@H]12` [TETRACYCLINE] here?
Answer: The MIC was 2 µg/mL (≈ 4.5 µM).

Question: And the MIC (Escherichia coli [2])?
Answer: The MIC was 8 µg/mL (≈ 18 µM).

Question: What about the MIC (Escherichia coli [3]) of the same compound?
Answer: Its MIC is 0.25 µg/mL (≈ 0.563 µM).

Question: `N=C(N)NCCC[C@H](NC(=O)[C@@H](N)Cc1ccccc1)C(=O)Nc1ccc2ccccc2c1` (H-Phe-Arg-βNA) was tested. Which inhibition (Escherichia coli [4]) did it give?
Answer: The inhibition was “Active”.

Question: For `O=C(N[C@H](CO)[C@H](O)c1ccc([N+](=O)[O-])cc1)C(Cl)Cl` [CHLORAMPHENICOL], which MIC (Escherichia coli [1]) is on record?
Answer: Its MIC is 24 µg/mL (≈ 74.3 µM).

Question: What about the MIC (Escherichia coli [2]) of the same compound?
Answer: The MIC was 24 µg/mL (≈ 74.3 µM).

Question: What about the MIC (Escherichia coli [3]) of the same compound?
Answer: The MIC was 0.75 µg/mL (≈ 2.32 µM).

Question: `NC[C@H]1O[C@H](O[C@H]2[C@H](O)[C@@H](O[C@H]3O[C@H](CO)[C@@H](O)[C@H](N)[C@H]3O)[C@H](N)C[C@@H]2N)[C@H](O)[C@@H](O)[C@@H]1O` [KANAMYCIN] was tested. Which MIC (Escherichia coli [1]) did it give?
Answer: Its MIC is 2 µg/mL (≈ 4.13 µM).

Question: And the MIC (Escherichia coli [2])?
Answer: Its MIC is 16 µg/mL (≈ 33 µM).

Question: What about the MIC (Escherichia coli [3]) of the same compound?
Answer: Its MIC is 0.25 µg/mL (≈ 0.516 µM).

Question: For `C[C@H]1COc2c(N3CCN(C)CC3)c(F)cc3c(=O)c(C(=O)O)cn1c23.C[C@H]1COc2c(N3CCN(C)CC3)c(F)cc3c(=O)c(C(=O)O)cn1c23.O` [LEVOFLOXACIN], which MIC (Escherichia coli [1]) is on record?
Answer: Its MIC is 0.13 µg/mL.

Question: What about the MIC (Escherichia coli [2]) of the same compound?
Answer: Its MIC is 0.13 µg/mL.

Question: What about the MIC (Escherichia coli [3]) of the same compound?
Answer: The MIC was 0.13 µg/mL.

Question: How did the MIC (Escherichia coli [1]) turn out when `CCN1CCN(C(=O)N[C@@H](C(=O)N[C@@H]2C(=O)N3[C@@H]2SC(C)(C)[C@@H]3C(=O)O)c2ccccc2)C(=O)C1=O` [PIPERACILLIN] was run?
Answer: The MIC was > 512 µg/mL.

Question: What about the MIC (Escherichia coli [2]) of the same compound?
Answer: The MIC was 4 µg/mL (≈ 7.73 µM).

Question: What about the MIC (Escherichia coli [3]) of the same compound?
Answer: Its MIC is 512 µg/mL (≈ 989 µM).

Question: For `Cc1onc(-c2ccccc2)c1C(=O)N[C@@H]1C(=O)N2[C@@H]1SC(C)(C)[C@@H]2C(=O)O` [OXACILLIN], which MIC (Escherichia coli [1]) is on record?
Answer: The MIC was > 1300 µg/mL.

Question: What about the MIC (Escherichia coli [2]) of the same compound?
Answer: Its MIC is > 650 µg/mL.

Question: And the MIC (Escherichia coli [3])?
Answer: The MIC was > 1300 µg/mL.

Question: With `CC[C@H]1OC(=O)[C@H](C)[C@@H](O[C@H]2C[C@@](C)(OC)[C@@H](O)[C@H](C)O2)[C@H](C)[C@@H](O[C@@H]2O[C@H](C)C[C@H](N(C)C)[C@H]2O)[C@](C)(O)C[C@@H](C)C(=O)[C@H](C)[C@@H](O)[C@]1(C)O` [ERYTHROMYCIN] as the compound, how does the MIC (Escherichia coli [1]) read?
Answer: The MIC was 32 µg/mL (≈ 43.6 µM).

Question: What about the MIC (Escherichia coli [2]) of the same compound?
Answer: Its MIC is 128 µg/mL (≈ 174 µM).

Question: What about the MIC (Escherichia coli [3]) of the same compound?
Answer: The MIC was 32 µg/mL (≈ 43.6 µM).

Question: How did the MIC (Escherichia coli [2]) turn out when `O=C(O)c1cn(C2CC2)c2cc(N3CCNCC3)c(F)cc2c1=O` [CIPROFLOXACIN] was run?
Answer: The MIC was 0.13 µg/mL (≈ 0.392 µM).
